Data: ChEMBL document CHEMBL5036316, “Re-emerging Aspartic Protease Targets: Examining Cryptococcus neoformans Major Aspartyl Peptidase 1 as a Target for Antifungal Drug Discovery” (J Med Chem, 2021)
Active and inactive are the calls of the source. No cut-off for these calls is given here.

Key:
[1] = Binding affinity to recombinant Cryptococcus neoformans var. grubii H99 major aspartyl peptidase 1 assessed as inhibition constant
Cryptococcus neoformans [2] = assay: Antifungal activity against Cryptococcus neoformans var. grubii H99 expressing major aspartyl peptidase 1 assessed as growth inhibition measured after 48 hrs; format: functional, organism-based; settings: dose 0.1-50 µM
Summary of the method: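 C. neoformans H99 grown in YNB with 2% glucose; overnight cultures diluted to OD600 0.1 with 0.1, 1.0, 10 or 50 μM compound or 0.5% DMSO vehicle. Incubated at 30 °C on a tube rotator; terminal saturation density read as OD600 after 48 h. Triplicate cultures, mean ± standard deviation.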

Cryptococcus neoformans [3] = assay: Antifungal activity against may1delta Cryptococcus neoformans var. grubii H99 assessed as reduction of density in stationary phase at 50 uM measured upto 48 hrs; format: functional, organism-based; settings: time hrs <=48
Summary of the method: (§1)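 Logarithmically growing may1Δ (and H99) yeast pelleted and resuspended to OD600 0.1 in unbuffered YNB or YNB with 50 mM MES pH 6.5. Treated with 50 μM compound or 0.5% DMSO vehicle at 30 °C on a tube rotator. OD600 read every 2 h for 12 h, then at 24 and 48 h. Triplicate cultures, mean ± standard deviation.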

Renin = biological target: T1, Renin (Homo sapiens, UniProt P00797); assay: Inhibition of human renin assessed as inhibition constant using H-R-E(EDANS)-1HPFHLVIHT-K(DABCYL)-R-OH as susbtrate by spectrophotometric analysis
T1 sequence (P00797 whole entry): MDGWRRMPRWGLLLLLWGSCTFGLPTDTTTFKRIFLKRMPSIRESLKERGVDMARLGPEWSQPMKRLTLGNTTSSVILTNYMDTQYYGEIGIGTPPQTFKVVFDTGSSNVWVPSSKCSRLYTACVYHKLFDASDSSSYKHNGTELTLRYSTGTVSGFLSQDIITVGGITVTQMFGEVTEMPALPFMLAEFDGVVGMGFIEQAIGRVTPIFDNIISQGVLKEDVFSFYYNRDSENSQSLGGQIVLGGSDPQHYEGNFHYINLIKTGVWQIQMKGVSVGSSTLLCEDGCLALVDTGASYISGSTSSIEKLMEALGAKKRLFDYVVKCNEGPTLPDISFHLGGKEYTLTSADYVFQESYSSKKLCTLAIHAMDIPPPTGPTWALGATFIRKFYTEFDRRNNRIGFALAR

HeLa = assay: Cytotoxicity against human HeLa cells assessed as cell viability by celltiter-glo luminescent cell viability assay; format: functional
MCF7 = assay: Cytotoxicity against human MCF7 cells assessed as cell viability by celltiter-glo luminescent cell viability assay; format: functional
[4] = biological target: Human immunodeficiency virus type 1 protease (Human immunodeficiency virus 1, UniProt Q72874); assay: Inhibition of wild type HIV-1 protease assessed as initial inhibition constant by spectrophotometric analysis
Cathepsin D = Cathepsin D (Homo sapiens, UniProt P07339); assay: Inhibition of human cathepsin D assessed as inhibition constant using ACC-GKPILFFRILK-(DNP)-(dR)-NH2 as substrate by spectrophotometric analysis
Cathepsin D, sequence (P07339 65-162 limits assumed): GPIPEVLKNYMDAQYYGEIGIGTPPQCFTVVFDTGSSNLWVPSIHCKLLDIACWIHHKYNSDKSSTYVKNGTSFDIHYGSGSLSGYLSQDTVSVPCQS
Cathepsin D, sequence (P07339 169-412 limits assumed): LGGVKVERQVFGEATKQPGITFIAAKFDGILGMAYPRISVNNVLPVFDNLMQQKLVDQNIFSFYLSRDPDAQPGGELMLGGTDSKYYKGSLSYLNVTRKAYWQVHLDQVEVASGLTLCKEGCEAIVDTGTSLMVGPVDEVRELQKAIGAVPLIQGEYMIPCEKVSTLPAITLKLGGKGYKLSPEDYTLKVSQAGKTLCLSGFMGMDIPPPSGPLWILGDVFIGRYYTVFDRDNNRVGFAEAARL

CCRF-CEM = assay: Cytotoxicity against human CCRF-CEM cells assessed as cell viability by celltiter-glo luminescent cell viability assay; format: cell-based
HL-60 = assay: Cytotoxicity against human HL-60 cells assessed as cell viability by celltiter-glo luminescent cell viability assay; format: functional
Cathepsin E = biological target: T2, Cathepsin E (Homo sapiens, UniProt P14091); assay: Inhibition of human cathepsin E assessed as inhibition constant using ACC-GKPILFFRILK-(DNP)-(dR)-NH2 as substrate by spectrophotometric analysis
T2 sequence (P14091 whole entry): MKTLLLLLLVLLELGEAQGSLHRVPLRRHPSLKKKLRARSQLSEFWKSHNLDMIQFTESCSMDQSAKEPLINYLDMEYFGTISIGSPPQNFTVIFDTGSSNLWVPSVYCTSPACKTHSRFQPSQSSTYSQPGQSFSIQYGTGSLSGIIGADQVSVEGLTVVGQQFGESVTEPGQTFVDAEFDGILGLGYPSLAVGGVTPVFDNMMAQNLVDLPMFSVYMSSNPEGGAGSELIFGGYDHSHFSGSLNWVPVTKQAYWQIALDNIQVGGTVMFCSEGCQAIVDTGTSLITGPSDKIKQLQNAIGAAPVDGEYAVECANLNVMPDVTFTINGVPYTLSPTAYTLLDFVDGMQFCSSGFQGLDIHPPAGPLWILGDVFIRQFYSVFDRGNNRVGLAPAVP

HepG2 = assay: Cytotoxicity against human HepG2 cells assessed as cell viability by celltiter-glo luminescent cell viability assay; format: functional
[5] = Inhibition of porcine pepsin assessed as inhibition constant using BSA-bromophenol blue as substrate by spectrophotometric analysis; parameters: species or system Sus scrofa
Cryptococcus neoformans [6] = assay: Antifungal activity against may1delta Cryptococcus neoformans var. grubii H99 assessed as reduction of density in logarithmic phase at 50 uM measured upto 48 hrs; format: functional, organism-based; settings: time hrs <=48; summary of the method: as §1

Structure (SMILES)	Ki [1] [nM]	other results
CC[C@H](C)[C@H](NC(=O)[C@H](CCC(=O)O)NC(=O)C[C@H](O)[C@H](Cc1ccccc1)NC(=O)OCc1ccccc1)C(N)=O	410	–
NC(=O)[C@H](CC1CCCCC1)NC(=O)[C@H](CCC(=O)O)NC(=O)C[C@H](O)[C@H](Cc1ccccc1)NC(=O)OCc1ccccc1	160	–
CCC[C@H](NC(=O)[C@H](CCC(N)=O)NC(=O)C[C@H](O)[C@H](Cc1ccccc1)NC(=O)OCc1ccccc1)C(N)=O	470	–
CSCC[C@H](NC(=O)[C@H](CCC(N)=O)NC(=O)C[C@H](O)[C@H](Cc1ccccc1)NC(=O)OCc1ccccc1)C(N)=O	290	–
NC(=O)[C@H](Cc1c[nH]c2ccccc12)NC(=O)[C@H](CCC(=O)O)NC(=O)C[C@H](O)[C@H](Cc1ccccc1)NC(=O)OCc1ccccc1	340	–
NC(=O)CC[C@H](NC(=O)C[C@H](O)[C@H](Cc1ccccc1)NC(=O)OCc1ccccc1)C(=O)N[C@H](C(N)=O)c1ccccc1	360	–
CC(C)[C@H](NC(=O)[C@H](CCC(=O)O)NC(=O)C[C@H](O)[C@H](Cc1ccccc1)NC(=O)OCc1ccccc1)C(N)=O	82	Activity (Cryptococcus neoformans [2]): Dose-Dependent Effect
C[C@@H](O)[C@H](NC(=O)[C@H](CCC(=O)O)NC(=O)C[C@H](O)[C@H](Cc1ccccc1)NC(=O)OCc1ccccc1)C(N)=O	250	–
CCCC[C@H](NC(=O)[C@H](CCC(N)=O)NC(=O)C[C@H](O)[C@H](Cc1ccccc1)NC(=O)OCc1ccccc1)C(N)=O	170	–
CCC[C@H](NC(=O)[C@H](CCC(=O)O)NC(=O)C[C@H](O)[C@H](Cc1ccccc1)NC(=O)OCc1ccccc1)C(N)=O	410	–
NC(=O)[C@H](Cc1ccccc1)NC(=O)[C@H](CCC(=O)O)NC(=O)C[C@H](O)[C@H](Cc1ccccc1)NC(=O)OCc1ccccc1	390	–
NC(=O)CC[C@H](NC(=O)C[C@H](O)[C@H](Cc1ccccc1)NC(=O)OCc1ccccc1)C(=O)N[C@@H](CC1CCCCC1)C(N)=O	400	–
NC(=O)CC[C@H](NC(=O)C[C@H](O)[C@H](Cc1ccccc1)NC(=O)OCc1ccccc1)C(=O)N[C@@H](CCc1ccccc1)C(N)=O	64	–
CC(C)CN(C[C@@H](O)[C@H](Cc1ccccc1)NC(=O)O[C@H]1CCOC1)S(=O)(=O)c1ccc(N)cc1	750	–
CC[C@H](NC(=O)[C@H](CCC(=O)O)NC(=O)C[C@H](O)[C@H](Cc1ccccc1)NC(=O)OCc1ccccc1)C(N)=O	760	–
C[C@@H](O)[C@H](NC(=O)[C@H](CCC(N)=O)NC(=O)C[C@H](O)[C@H](Cc1ccccc1)NC(=O)OCc1ccccc1)C(N)=O	1300	–
CCCC[C@H](NC(=O)[C@H](CCC(=O)O)NC(=O)C[C@H](O)[C@H](Cc1ccccc1)NC(=O)OCc1ccccc1)C(N)=O	180	Activity (Cryptococcus neoformans [2]): Dose-Dependent Effect
NC(=O)[C@@H](NC(=O)[C@H](CCC(=O)O)NC(=O)C[C@H](O)[C@H](Cc1ccccc1)NC(=O)OCc1ccccc1)c1ccccc1	210	–
Cc1nc(COc2ccc(C[C@H](NC(=O)O[C@H]3CO[C@H]4OCC[C@H]43)[C@H](O)CN(CC(C)C)S(=O)(=O)c3ccc4c(c3)OCO4)cc2)cs1 [BRECANAVIR]	350	–
NC(=O)CC[C@H](NC(=O)C[C@H](O)[C@H](Cc1ccccc1)NC(=O)OCc1ccccc1)C(=O)N[C@@H](Cc1ccccc1)C(N)=O	320	–
CC[C@H](NC(=O)[C@H](CCC(N)=O)NC(=O)C[C@H](O)[C@H](Cc1ccccc1)NC(=O)OCc1ccccc1)C(N)=O	1200	–
CC(C)C[C@H](NC(=O)[C@H](CCC(=O)O)NC(=O)C[C@H](O)[C@H](Cc1ccccc1)NC(=O)OCc1ccccc1)C(N)=O	160	–
CSCC[C@H](NC(=O)[C@H](CCC(=O)O)NC(=O)C[C@H](O)[C@H](Cc1ccccc1)NC(=O)OCc1ccccc1)C(N)=O	280	–
CC[C@H](C)[C@H](NC(=O)[C@H](CCC(N)=O)NC(=O)C[C@H](O)[C@H](Cc1ccccc1)NC(=O)OCc1ccccc1)C(N)=O	240	–
NC(=O)[C@H](CCc1ccccc1)NC(=O)[C@H](CCC(=O)O)NC(=O)C[C@H](O)[C@H](Cc1ccccc1)NC(=O)OCc1ccccc1	12	Activity (Cryptococcus neoformans [3]): inactive; Ki (Renin): 19000 nM; CC50 (HeLa): > 80000 nM; CC50 (MCF7): > 80000 nM; Ki [4]: 0.032 nM; Ki (Cathepsin D): 620 nM; CC50 (CCRF-CEM): > 80000 nM; CC50 (HL-60): > 80000 nM; Ki (Cathepsin E): 440 nM; CC50 (HepG2): > 80000 nM; Ki [5]: 1600 nM; Activity (Cryptococcus neoformans [6]): inactive; Activity (Cryptococcus neoformans [2]): Dose-Dependent Effect
CC(C)[C@H](NC(=O)[C@H](CCC(N)=O)NC(=O)C[C@H](O)[C@H](Cc1ccccc1)NC(=O)OCc1ccccc1)C(N)=O	120	–
CC(C)[C@H](NC(=O)[C@H](Cc1ccccc1)C[C@H](O)[C@H](Cc1ccccc1)NC(=O)OC(C)(C)C)C(=O)N[C@@H](Cc1ccccc1)C(=O)N1CCOCC1	13	–
CCOP(=O)(COc1ccc(C[C@H](NC(=O)O[C@H]2CO[C@H]3OCC[C@H]32)[C@H](O)CN(CC(C)C)S(=O)(=O)c2ccc(OC)cc2)cc1)OCC	170	–
